Data reported in ChEMBL document CHEMBL1153749, “Flavonoids from the heartwood of the Thai medicinal plant Dalbergia parviflora and their effects on estrogenic-responsive human breast cancer cells” (2009).

What was measured:
Type in all cases: functional
T47D [1] = assay: Estrogenic activity in human T47D cells assessed as drug level causing stimulation of cell proliferation equivalent to 10 pM estradiol after 96 hrs by alamar blue assay
In short: (§1)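 Cells seeded at 10^4 per well in phenol red-free RPMI with 5% DCC-treated FBS. Compounds added in DMSO (vehicle control 1% DMSO) for 96 h at 37 °C, 5% CO2, with serial estradiol dilutions run alongside. Alamar Blue for 3 h, fluorescence ex 530/em 590 nm. Estradiol-equivalent concentration fitted by linear regression from at least five concentrations in quadruplicate.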

T47D [2] = assay: Estrogenic activity in human T47D cells assessed as drug level causing stimulation of cell proliferation equivalent to 100 pM estradiol after 96 hrs by alamar blue assay; in short: as §1
MCF7 [3] = assay: Estrogenic activity in human MCF7 cells assessed as drug level causing stimulation of cell proliferation equivalent to 100 pM estradiol after 96 hrs by alamar blue assay; in short: as §1
MCF7 [4] = assay: Estrogenic activity in luciferase transfected human MCF7 cells assessed as drug level causing stimulation of cell proliferation equivalent to 100 pM estradiol by luciferase reporter gene assay
In short: (§2)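 Reporter assay in MCF-7 or T47D cells transiently transfected with luciferase. Compounds tested from 0.01 to 10 µM. Luciferase induction is expressed as the compound concentration equivalent to the 10 or 100 pM estradiol response. Values come from linear regression over at least five concentrations in quadruplicate.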

T47D [5] = assay: Estrogenic activity in luciferase transfected human T47D cells assessed as drug level causing stimulation of cell proliferation equivalent to 10 pM estradiol by luciferase reporter gene assay; in short: as §2
T47D [6] = assay: Estrogenic activity in luciferase transfected human T47D cells assessed as drug level causing stimulation of cell proliferation equivalent to 100 pM estradiol by luciferase reporter gene assay; in short: as §2
MCF7 [7] = assay: Estrogenic activity in luciferase transfected human MCF7 cells assessed as drug level causing stimulation of cell proliferation equivalent to 10 pM estradiol by luciferase reporter gene assay; in short: as §2
MCF7 [8] = assay: Estrogenic activity in human MCF7 cells assessed as drug level causing stimulation of cell proliferation equivalent to 10 pM estradiol after 96 hrs by alamar blue assay; in short: as §1

SMILES	Activity (T47D [1])	Activity (T47D [2])	Activity (MCF7 [3])	Activity (MCF7 [4])	Activity (T47D [5])	Activity (T47D [6])	Activity (MCF7 [7])	Activity (MCF7 [8])
COc1ccc(-c2coc3cc(O)ccc3c2=O)cc1 [FORMONONETIN]	0.03 µM	>100 µM	>100 µM	0.01 µM	0.01 µM	0.01 µM	0.01 µM	>100 µM
COc1ccc([C@@H]2COc3cc(O)ccc3C2)c(O)c1	0.02 µM	0.2 µM	>100 µM	>100 µM	>100 µM	>100 µM	>100 µM	>100 µM
COc1ccc(-c2coc3cc(O)cc(O)c3c2=O)c(OC)c1O [KHRINONE C]	0.2 µM	8.6 µM	93.3 µM	>100 µM	0.2 µM	2 µM	>100 µM	4.5 µM
COc1ccc([C@@]2(O)COc3cc(O)ccc3C2=O)c(O)c1O [ISODARPARVINOL B]	>100 µM	>100 µM	>100 µM	3.4 µM	>100 µM	>100 µM	1.2 µM	>100 µM
COc1ccc(C2COc3cc(O)ccc3C2=O)cc1O (centres undefined)	>100 µM	>100 µM	>100 µM	>100 µM	6 µM	>100 µM	>100 µM	24.5 µM
O=C(/C=C/c1ccc(O)cc1)c1ccc(O)cc1O [ISOLIQUIRITIGENIN]	1 µM	>100 µM	4 µM	>100 µM	>100 µM	>100 µM	0.01 µM	1.1 µM
COc1ccc([C@H]2COc3cc(O)cc(O)c3C2=O)cc1O	0.5 µM	5.7 µM	>100 µM	2.7 µM	1.3 µM	>100 µM	0.6 µM	2.9 µM
O=C1C[C@@H](c2ccccc2)Oc2cc(O)cc(O)c21 [PINOCEMBRIN]	7.6 µM	>100 µM	>100 µM	>100 µM	>100 µM	>100 µM	>100 µM	17 µM
